KCNQ1 inh: blocks the human KCNQ1 potassium channel; P51787; CHO-K1 KCNQ1, FluxOR thallium flux fluorescence; active compounds read high; B-score at 10 µM; 310,000 compounds, 1.3% hits;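 active means compounds whose thallium flux B-score, printed positive for inhibition, exceeds three library SD while starting fluorescence stays within three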;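 further: channel opened by potassium depolarization with thallium stimulus after 20 min compound exposure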
KCNK9 block: human KCNK9 channel inhibition | 310,000 compounds, 1.2% hits | Q9NPC2 | HEK293 KCNK9, FluxOR thallium flux fluorescence; active compounds read low | AID 488922 | B-score at 10 µM;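 active means ratio B-score over 3 SD below the library mean, with starting fluorescence within 5 SD of its mean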;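 further: negative B-score means less thallium flux so channel inhibition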
Target sequence (Q9NPC2 whole entry, looked up): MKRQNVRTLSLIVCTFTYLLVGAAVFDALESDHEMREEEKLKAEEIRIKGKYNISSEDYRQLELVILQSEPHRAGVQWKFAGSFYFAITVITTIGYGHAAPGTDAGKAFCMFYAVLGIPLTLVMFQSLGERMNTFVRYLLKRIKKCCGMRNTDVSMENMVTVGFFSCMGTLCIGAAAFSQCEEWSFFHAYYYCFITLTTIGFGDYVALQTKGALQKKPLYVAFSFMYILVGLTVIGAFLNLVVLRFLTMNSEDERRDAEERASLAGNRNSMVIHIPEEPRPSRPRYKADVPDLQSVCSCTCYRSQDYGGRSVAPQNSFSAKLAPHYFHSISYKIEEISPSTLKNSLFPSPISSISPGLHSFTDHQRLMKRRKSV
KCNK3 block: human KCNK3 channel inhibition, primary screen. B-score at 10 µM. 340,000 compounds, 0.84% hits. CHO-KCNK3 thallium flux, FluxOR fluorescence; active compounds read low. AID 602410;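 active means B-score under library mean minus 4 SD, starting fluorescence ratio at most library mean plus 5 SD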;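 further: more negative B-score means stronger inhibition of thallium flux through KCNK3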
KCNQ1 pot: human KCNQ1 channel potentiation or activation; P51787; CHO-K1 KCNQ1, thallium flux FluxOR fluorescence; active compounds read high; B-score at 10 µM; 310,000 compounds, 0.35% hits; AID 2648;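 active means fluorescence ratio B-score, a plate-corrected score, at least three library SD, with initial intensity B-score within 5 SD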
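Doses: Single concentration per compound, DMSO matched to controls | Test system: KCNQ1-transfected CHO-K1 cells | Timing: 90 min dye loading and 20 min compound exposure, both at room temperature | Measured by: Kinetic FluxOR thallium fluorescence, 10-s 1-Hz baseline, 110-s post-stimulus read | Medium: Assay buffer with matched DMSO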
Kir21 inh: Kir2.1 (mouse) channel inhibition; P35561; AID 1672; B-score at 10 µM; 310,000 compounds, 0.85% hits; HEK293-Kir2.1, FluxOR thallium flux fluorescence; active compounds read low;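 active means fluorescence ratio B-score at or below minus 3 SD of library scores, with starting-brightness B-score within 2 SD, cut at about -4.2 in these data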;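 further: channel flux triggered by added potassium and thallium sulfate stimulus; B-score of peak minus minimum fluorescence over baseline after thallium stimulus; more negative B-score means stronger Kir2.1 block with less thallium influx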
hERG protect: compounds protecting human hERG from proarrhythmic drug block; 310,000 compounds, 0.51% hits; CHO-hERG, FluxOR thallium flux, dofetilide IC70 present; Q12809; activation (rescue from dofetilide block), less the hit threshold, % at 10 µM;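 active means activation above the mean of controls blocked by dofetilide plus 5 SD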;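 further: thallium influx through hERG after potassium depolarization seen as dye fluorescence rise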
KCNK3 confirm: confirmation of human KCNK3 two-pore domain potassium channel inhibitors; shares compounds with KCNK3 block; CHO-KCNK3 thallium flux, FluxOR fluorescence; 0% buffer, 100% carvedilol maximal block; ratio percent of control, % at 10 µM; 2,400 compounds, 99% hits;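 active means ratio percent of control, averaged over triplicates, above buffer control mean plus 5 SD, cut at about 64% in these data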;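 further: ratio is the fluorescence rise from min to max over baseline after thallium stimulus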
KCNK3 noninduced: counter-screen for KCNK3 inhibitors: effect in non-induced cells | thallium flux ratio (lower = more inhibition) at 10 µM | 2,400 compounds, 40% hits | AID 651747 | non-induced KCNK3 parental cells, FluxOR thallium flux; active compounds read low | shares compounds with KCNK3 block;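 active means thallium flux ratio, averaged over three wells, more than 5 SD below the buffer control mean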;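 further: host cells are CHO cells without KCNK3 induction; ratio is peak minus trough fluorescence over baseline then normalized to buffer controls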
Numbers without * were called inactive; i = inactive; . = no result shown. Only some compounds are listed: those with a hit (about 3.7% of all), similar ones and a draw of the others.

SMILES	KCNQ1 inh	KCNK9 block	KCNK3 block	KCNQ1 pot	Kir21 inh	hERG protect	KCNK3 confirm	KCNK3 noninduced
CC(C)(C)n1nnnc1C(c1cccnc1)N1CCN(c2cccc(C(F)(F)F)c2)CC1 (configuration not stated)	i	i	-10*	i	1.8	-7	77*	i
CN(CC(=O)Nc1cccc(F)c1)C(=O)CCCn1c(=O)oc2ccccc21	i	i	i	i	-0.08	-5	.	.
O=C(Nc1ccc(N2CCCC2)cc1)c1cccc(-c2cc3ccccc3oc2=O)c1	i	i	-10*	i	0.99	-7	84*	i
Fc1ccc(C(c2nnnn2Cc2cccs2)N2CCN(c3ccccc3)CC2)cc1 (configuration not stated)	i	-7.4*	-10*	i	0.57	-11	102*	i
CCCCn1c(=O)[nH]c2nc3cc(N)ccc3nc2c1=O	.	.	i	.	.	.	.	.
COCc1ccc(C(=O)N2CCCC(N(C)Cc3ccccc3)C2)s1 (configuration not stated)	i	i	i	i	-0.32	-4	.	.
CCOC1C(=O)NC(=O)N1Cc1ccccc1 (configuration not stated)	i	i	-9.3*	i	-0.56	-5	81*	i
Cc1nn(CCCC(=O)Nc2cc(Oc3ccc(F)cc3)cc([N+](=O)[O-])c2)c(C)c1[N+](=O)[O-]	i	i	-8.9*	i	-0.55	-9	125*	i
CSc1ccc(CN(C)CC(=O)NC(=O)NCCC2=CCCCC2)cc1	.	.	i	.	.	.	.	.
CC(CNC(=S)Nc1cc(F)cc(F)c1)CSc1ccc(Cl)cc1 (configuration not stated)	9*	i	-13*	i	-1.1	-15	117*	0.14*
O=[N+]([O-])c1cc(/C=N/O)ccc1Oc1ccccc1Cl	i	i	i	i	-3.8	-15	.	.
COc1ccc(OCC(=O)Nc2ccc(C(=O)Nc3ccccc3C(=O)O)cc2)cc1	i	i	i	i	1.3	-11	.	.
COc1ccc(NC(=O)COC(=O)CCNC(=O)c2ccco2)cc1Cl	.	.	i	.	.	.	.	.
Fc1ccc(Br)cc1/C=N/N1CCN(c2ccccc2)CC1	i	i	-9.3*	i	-0.04	-4	96*	i
Cc1cccc(-n2c(SCC(=O)Nc3nnc(C)s3)nnc2-c2ccoc2C)c1	i	i	-14*	i	1.9	-3	66*	0.16*
N#Cc1ccc(C(=O)NCC2CCCCC2)cc1	i	i	i	i	0.15	-7	.	.
CCOC(=O)c1c(NC(=O)C2CCCO2)sc(C)c1C (configuration not stated)	i	i	-11*	i	1.1	1	109*	i
CCOc1cc(/C=C2\C(=O)N(Cc3ccco3)C(C)=C2C(=O)OC)ccc1O	i	i	-9.5*	i	-0.16	-27	71*	i
COc1ccc(Cl)cc1NC(=O)CN(C)C(=O)c1cc2c(s1)CCC(C)C2 (configuration not stated)	i	i	-8.8*	i	0.8	-11	107*	i
O=S(=O)(N1CCCCC1)N1CCN(c2cc(Cl)ccc2Cl)CC1	i	i	-9.2*	i	-1.4	-4	111*	i
CCOc1ncccc1C(=O)N1CCCSC1=Nc1ccc(C(C)=O)cc1	i	i	i	i	-0.06	-8	.	.
Cn1c(=O)n(CCCOc2ccc(Cl)cc2)c2ccccc21	i	i	-8.7*	i	-2.1	-11	100*	i
COc1ccc(OC)c2c1sc(=NC(=O)C1COc3ccccc3O1)n2C (configuration not stated)	i	i	-9.6*	i	-0.44	-10	108*	i
